# Hits are enriched below; roughly 3.2% of the tested compounds scored in any of these assays.
# PfHsp90 yeast 2 – growth inhibition of PfHsp90-expressing yeast, primary screen, antimalarial PfHsp90 inhibitor project, S. cerevisiae, BacTiter-Glo luminescence, single point, set 2; actives 0.32% (n = 310,000); BacTiter-Glo ATP, 48 h; yeast lacking PDR1 and PDR3 efflux regulators; AID 504621, 2011; inhibition, % at 9.4 µM;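 active means every replicate shows inhibition above about 80%, whatever the replicate mean, limit read from the data; inconclusive means mean inhibition reaches the set limit but some replicate falls short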;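 further: 0% = DMSO neutral controls and 100% = 20 µM radicicol positive controls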
# AF4-AF9 inh – inhibitors of AF4 peptide binding to AF9, primary screen, biochemical, AlphaScreen, biotin-AF4 peptide, FLAG-AF9, single point. Protein AF-9 (Homo sapiens), P42568. inhibition, % at 10 µM. actives 0.47% (n = 350,000). AID 651704, 2012;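 active means every replicate reaching a set inhibition limit, whatever the replicate mean, cut at about 25% in these data; inconclusive means mean inhibition reaches that limit but some replicates miss it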;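 further: 0% = plate neutral control median and 100% = total signal loss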
# Target sequence (P42568 whole entry, looked up): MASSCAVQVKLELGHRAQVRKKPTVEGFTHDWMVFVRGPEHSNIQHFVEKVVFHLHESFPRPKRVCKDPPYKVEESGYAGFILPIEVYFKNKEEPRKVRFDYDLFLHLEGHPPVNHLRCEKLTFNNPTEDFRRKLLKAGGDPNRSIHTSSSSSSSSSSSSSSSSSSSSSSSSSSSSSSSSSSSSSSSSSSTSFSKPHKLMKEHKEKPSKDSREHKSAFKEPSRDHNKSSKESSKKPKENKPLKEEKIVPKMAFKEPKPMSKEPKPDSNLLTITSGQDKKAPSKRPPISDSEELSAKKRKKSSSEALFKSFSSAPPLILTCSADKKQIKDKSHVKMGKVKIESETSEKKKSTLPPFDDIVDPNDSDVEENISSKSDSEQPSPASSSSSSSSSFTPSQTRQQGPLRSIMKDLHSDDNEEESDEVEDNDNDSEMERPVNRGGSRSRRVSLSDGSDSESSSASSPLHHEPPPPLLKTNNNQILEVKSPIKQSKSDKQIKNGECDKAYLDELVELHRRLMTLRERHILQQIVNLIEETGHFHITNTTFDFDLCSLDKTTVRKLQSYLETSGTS
# Cneo AK release – Cryptococcus neoformans cell lysis inducers, primary screen, AK release luminescence, single concentration; AID 651654, 2012; C. neoformans lysis, adenylate kinase release luminescence, 4 h; normalised: neutral wells 0, clomiphene wells 100; actives 0.2% (n = 360,000); lysis activity, % at 15 µM;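 active means mean lysis activity across replicates of at least 80%, whatever share of replicates individually reach that level; inactive means mean lysis activity below 80%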
#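 Material: C. neoformans cells; Schedule: 4 h static compound exposure, 37 °C, read 1 h post-reagent; Measured by: adenylate kinase release luminescence; Read-out: signal increase indicating cell lysis; Controls: Clomiphene as positive lysis control.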
# S100A4 inh HTS – inhibitors of S100A4-myosin IIA peptide binding, primary screen, biochemical, fluorescence polarization, TAMRA-MyoIIA peptide. Protein S100-A4 (Homo sapiens), P26447. inhibition, % at 10.7 µM. actives 0.14% (n = 360,000);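 active means mean inhibition of at least 70% across replicates, with every replicate also reaching that level; inconclusive means mean inhibition reaches 70% but some replicates fall short; inactive means mean inhibition below 70%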
# Target sequence (P26447 whole entry, looked up): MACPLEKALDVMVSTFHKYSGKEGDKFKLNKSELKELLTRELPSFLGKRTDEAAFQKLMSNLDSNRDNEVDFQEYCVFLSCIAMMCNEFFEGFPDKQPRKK
#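 Material: human S100A4 monomer with TAMRA-labelled myosin IIA peptide; buffer or medium: HEPES pH 7.2 with CaCl2, KCl, NaCl, DTT, Triton; compound dosing: one concentration per compound; schedule: 5 min incubation before reading; benchmarks: neutral control DMSO, positive control TFP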
# Ecoli rRNA inh – reduced GFP signal of wild-type E. coli, primary screen, bacterial rRNA inhibitor project, GFP/RFP fluorescence, OD600, single point | GFP signal change (wild-type ribosome), % (concentration not given with the values) | actives 1.6% (n = 350,000) | E. coli WT GFP vs humanized-ribosome RFP mutants, 24 h; stronger effect = lower value; DMSO median 0, no signal -100;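 active means significant combined selectivity score with lowered wild-type GFP, culture density cut under 30%, mutant RFP and density less affected; inactive means any of these conditions unmet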
# DENV2 CPE rescue – inhibitors of DENV2 cytopathic effect, primary screen, cell-based, plate reader, single concentration | DENV2-infected cells, cytopathic effect rescue | CPE inhibition, % at 9.99 µM | actives 1.7% (n = 350,000); in the data active means CPE inhibition above about 20%, passing the limit was not always enough; inconclusive means no clear call, values can overlap the other calls; tested in BHK-21 cells;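 further: 0% = median of neutral control wells and 100% = median of positive control wells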
# * marks the source's active call; other numbers are inactive results; ? = inconclusive; . = no result given.
SMILES,PfHsp90 yeast 2,AF4-AF9 inh,Cneo AK release,S100A4 inh HTS,Ecoli rRNA inh,DENV2 CPE rescue
CNCC(C)COc1ccccc1OCc1ccccc1 (configuration not stated),1.6,6.1,.,3.5,-2.3,64.2*
CO[C@H]1CN(C)C(=O)c2ccc(NC(=O)c3ccccc3)cc2OC[C@H](C)NC[C@@H]1C,.,-6.6,.,2.9,1.8,39.2*
COc1ccccc1-c1c(C)nn2c(N3CCN(Cc4ccccc4)CC3)cc(C)nc12,0.0,3.1,1.3,-2.2,-12.3,54.8*
COC(=O)C1(CC2CC(c3ccncc3)=NO2)CCN(C(=O)OC(C)(C)C)CC1 (configuration not stated),-13.8,-13.2,-0.7,1.8,-8.1,37.2*
Cc1ccccc1-c1cnc2c(c1)C(=O)N([C@H](C)CO)C[C@H](C)[C@H](CN(C)Cc1cncnc1)O2,.,-2.3,4.7,17.7,-3.3,-2.0
O=C(C[C@H]1CC[C@@H]2[C@H](COC[C@H](O)CN2C(=O)Cc2ccccc2)O1)NC1CCCC1,.,-8.1,50.9,-1.3,-0.7,88.5*
Cc1noc(C)c1NC(=O)N(C)C[C@@H]1OCCCC[C@H](C)Oc2ccc(NC(=O)NC3CCCCC3)cc2C(=O)N([C@@H](C)CO)C[C@H]1C,.,-7.7,-2.3,-71.1,2.8,43.9*
COC(=O)C1=C(C)NC(C)=C(C(=O)OC)C1/C=C/c1ccccc1,21.1,-34.6,-1.7,3.1,-31.6*,-1.3
CCC(c1ccc(O)cc1)C(CC)c1ccc(O)cc1 (configuration not stated),-10.1,0.2,-1.9,-2.2,-59.5,-2.2
COCCCNC(=O)C(F)(F)C(F)(F)C(=O)NCCCOC,-27.7,.,.,.,.,.
C[C@H](CO)N1C[C@H](C)[C@@H](CN(C)Cc2ccccc2)Oc2ccc(NC(=O)CCN3CCOCC3)cc2C1=O,.,-0.8,40.4,6.3,6.6,14.2
CNc1cc(-c2ccc(C(=O)OC)cc2)ncn1,.,-1.2,-1.8,12.0,0.2,1.5
CC#C[C@@H](CC)c1ccc2ccn(C)c2c1,8.2,-1.1,-0.6,-2.9,15.3,57.9*
CCn1nc(Cc2cccc3ccccc23)c(C#N)c1N,-2.6,-1.8,2.1,37.3,-27.1*,-4.7
CCOC(=O)c1ccc(S(=O)(=O)N2CCN(C(=O)CSc3nc4ccccc4o3)CC2)cc1,-5.9,-5.9,-1.2,26.6,-4.6,29.2*
CCS(=O)(=O)Nc1ccc2c(c1)C(=O)N(C)C[C@H](OC)[C@@H](C)CN[C@@H](C)CO2,.,-1.2,-1.0,6.1,5.0,24.7*
CCCCCc1ccc(-c2ccc(/C=C/C(N)=O)cc2)nc1,-3.5,.,-5.6,.,.,.
O=C(C[C@H]1CC[C@H]2[C@@H](COC[C@H](O)CN2C(=O)c2cccnc2)O1)NCc1ccccc1,.,-2.2,0.2,-52.3,1.4,?
CO[C@H]1CN(C)C(=O)c2cc(NC(=O)C3CCOCC3)ccc2OC[C@@H](C)NC[C@H]1C,.,-2.2,106.7*,0.1,1.8,6.0
Cc1onc(-c2c(F)cccc2Cl)c1C(=O)c1ccccc1,-9.3,1.3,-3.8,2.9,-24.1,5.5
COc1cc(C(=S)N2CCCCC2)ccc1OCC(=O)N1CCCC1,.,.,-5.8,.,.,.
O=C(CSc1ncnc2c1nnn2Cc1ccc(F)cc1)NCC1CCCO1 (configuration not stated),1.0,-1.3,-2.2,73.7*,1.9,-10.4
C[C@@H]1CN([C@H](C)CO)C(=O)c2cc(NC(=O)C3CCCCC3)ccc2O[C@@H](C)CCCCO[C@@H]1CN(C)S(=O)(=O)c1ccc(F)cc1,.,-1.8,-0.2,-10.7,1.2,-11.4
CC(C)NC(=O)N1CCCCN2[C@@H](CO)[C@@H](c3ccc(C#CC4CC4)cc3)[C@@H]2C1,.,3.5,-0.3,-2.7,7.2,39.9*
CO[C@@H]1CC[C@@H]2CCN(C)C(=O)C[C@@H](c3ccccc3)CN(C)C(=O)c3cccc(C#N)c3OC[C@H]1O2,.,22.2,2.6,-2.2,-1.5,1.2
SMILES,PfHsp90 yeast 2,AF4-AF9 inh,Cneo AK release,S100A4 inh HTS,Ecoli rRNA inh,DENV2 CPE rescue
CN(C)CC(=O)N1CC[C@@H]2[C@H]1c1cc(Br)ccc1N(C)[C@@H]2CO,.,.,14.6,.,5.8,5.0
O=C(N[C@H]1CC[C@H](CCn2cc(C3CCCC3)nn2)O[C@H]1CO)c1cccnc1,.,.,.,.,3.3,.
Brc1ccc2[nH]c3c(c2c1)CCC3,-3.3,5.2,3.4,-1.4,-15.7*,-1.6
CCCNC(=O)[C@@H]1[C@@H](CO)[C@@H]2Cn3c(ccc(-c4ccc(C(=O)N(C)C)cc4)c3=O)[C@@H]2N1CCC,.,-1.8,0.8,1.5,0.3,0.1
O=C(CC1CC1)N1[C@@H]2CN(S(=O)(=O)c3ccccc3)c3ccccc3[C@@H]2[C@@H]1CO,.,-2.2,106.3*,5.5,-1.1,-2.3
CO[C@@H]1CN(C)C(=O)c2cc(NC(=O)c3ccc4c(c3)OCO4)ccc2OC[C@@H](C)N(CC2CC2)C[C@@H]1C,.,-3.3,-0.9,-4.1,0.4,77.4*
Cc1ccc(CCSc2ccc(F)cc2)cn1,.,-2.5,-0.5,-5.1,-21.7*,-1.1
C[C@H]1CN([C@@H](C)CO)C(=O)c2cc(NC(=O)Cc3ccccc3)ccc2O[C@H]1CN(C)Cc1ccc(C(=O)O)cc1,.,-3.3,-1.6,-8.4,0.3,5.2
O=C(C[C@H]1C[C@@H]2c3cc(NC(=O)c4cccnc4)ccc3O[C@@H]2[C@@H](CO)O1)NCCc1ccccc1,.,-2.6,80.8*,-2.5,-1.7,?
COCC(=O)Nc1ccc2c(c1)OC[C@@H](C)N(Cc1cc(F)ccc1F)C[C@@H](C)[C@@H](OC)CN(C)C2=O,.,0.2,3.9,7.8,-1.9,30.8*
C[C@@H]1CN([C@@H](C)CO)C(=O)c2cc(-c3ccccc3F)cnc2O[C@H]1CN(C)C(=O)c1cnccn1,.,-2.9,-11.1,24.1,1.8,-2.1

# Screens (PubChem)
